Laboratory results as given in PMC9499614 (ACS chemical biology, 2022).
Like-named read-outs stand apart in the source and are kept apart here.

Key:
Sirt7-CLB = test: NanoBit; type: binding; settings: H3K18-acetylated nucleosomes with ADPr
In short: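 Sirt7 was fused C-terminally to the NanoLuc large-bit fragment and purified natively. […] Buffer: 50 mM Tris pH 8.0, 250 µg/ml BSA. Incubated 20 min at RT. NanoGlow substrate added (50x final dilution), equilibrated 5 min at 37°C, luminescence read every 30 s for 15 min.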

[1] = molecular target: Sirt7-CLB (Sirt7 with the NanoLuc large bit fused to its C-terminus) (UniProt Q9NRC8); test: split reporter
Sirt7 [2] = molecular target: T1, Sirt7 (Homo sapiens, UniProt Q9NRC8); settings: cited from earlier work; for activity of recombinant apoSirt7 (in words): in vitro
T1 sequence (Q9NRC8 1-400): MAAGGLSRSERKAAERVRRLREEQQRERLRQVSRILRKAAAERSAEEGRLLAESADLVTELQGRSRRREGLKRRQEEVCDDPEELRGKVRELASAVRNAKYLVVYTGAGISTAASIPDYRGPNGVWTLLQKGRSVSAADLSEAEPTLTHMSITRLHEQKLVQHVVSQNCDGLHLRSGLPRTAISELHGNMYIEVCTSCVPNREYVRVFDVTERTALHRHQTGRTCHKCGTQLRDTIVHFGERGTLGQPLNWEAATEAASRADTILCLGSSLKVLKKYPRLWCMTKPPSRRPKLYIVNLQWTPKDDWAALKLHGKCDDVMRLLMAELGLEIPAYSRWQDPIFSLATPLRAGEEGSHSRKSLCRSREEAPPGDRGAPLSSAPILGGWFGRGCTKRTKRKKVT

apoSirt7 = molecular target: T2, apoSirt7 (Homo sapiens, UniProt Q9NRC8); test: Michaelis-Menten kinetics with variable H3K18 acylated peptide, apoSirt7; type: biochemical; settings: uncomplexed Sirt7, H3K18Ac
T2 sequence (Q9NRC8 1-400): T1 sequence (Q9NRC8 1-400)
In short: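 Acylated H3K18 peptide serially diluted in 50 mM Tris pH 8.0 with 20% DMSO. 20 µL of Sirt7 solution was mixed with 20 µL of peptide at 37°C. Reactions were started with 10 µL of 10 mM NAD⁺ stock, run 5-60 min at 37°C and quenched with 6% TFA. Products were resolved by C18 HPLC. Product concentration = deacetylated/acetylated peak ratio × total substrate. Three independent experiments; Michaelis-Menten fit.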

[3] = system: acidic patch regions of nucleosomes; test: LANA-FAM nucleosome binding and competition with Sirt7; design: species or system human; settings: LANA-FAM pre-bound to nucleosomes, fluorescence anisotropy
Sirt7 [4] = molecular target: T1, Sirt7; type: biochemical; settings: saturating H3K18-Deca peptide, variable NAD^+
In short: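 NAD⁺ serially diluted (10-10000 µM) in 50 mM Tris pH 8.0. Mixed 1:1 with 500 µM (pre-mix) H3K18Ac-DNB or H3K18Deca-DNB peptide in 50 mM Tris pH 8.0, 20% DMSO, 1 mM DTT. Pre-incubated 10 min at 37°C. Started with Sirt7 complex carrying 2 µM nicotinamidase, run 30-60 min, quenched with 6% TFA. HPLC monitored at 400 nm; Michaelis-Menten fit.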

## Nc1ncnc2c1ncn2[C@@H]1O[C@H](COP(=O)(O)OP(=O)(O)OC[C@H]2OC(O)[C@H](O)[C@@H]2O)[C@@H](O)[C@H]1O (stereo partly shown) [ADPr, ADP-ribose]
Sirt7-CLB
  reduction in Kd value on ADPr addition: 2.5 fold

## H3K18-acetylated small bit nucleosomes (SMB-AcNucs) (from UniProt P0C0S8 1-130; P68431 1-136; P62805 1-103) (complex)
[1]
  Kd: 3.75 nM

## Sirt7: 400 amino acid protein within the Class III deacetylase family; recombinant, E. coli
Sirt7 [2]; no reference number at the word, ref [19],[28] in sentence
  activity of recombinant apoSirt7 (in words): completely inactive
Sirt7 [2]; ref [19]
  activity of recombinant apoSirt7 (in words): completely inactive
Sirt7 [2]; ref [19],[40]
  activity of apoSirt7 (in words): inactive
apoSirt7
  H3K18 deacetylation activity (in words): very low, but readily measurable H3K18 deacetylation activity
[3]
  displacement of LANA-FAM from nucleosomes (in words): Competitive displacement of LANA-FAM peptide from the pre-formed LANA-nucleosomal complex
Sirt7 [4]; read-out: KM^NAD, 50 mM Tris pH 8.0, 37°C, 30-60 min, HPLC
  Km: 680 ± 80 µM
Sirt7 [4]
  kcat/KM: 32±4.1 M^−1x s^−1
Sirt7 [4]; 50 mM Tris pH 8.0, 37°C, 30-60 min, HPLC
  kcat: 0.022 ± 0.001 s⁻¹
